According to ChEMBL document CHEMBL1821681, “Synthesis and biological evaluation of derivatives of 4-deoxypodophyllotoxin as antitumor agents” (Eur J Med Chem, 2011):
pIC50: −log10 of the molar value.

Experiments:
A549 [1] = assay: Cytotoxicity against human A549 cells after 48 hrs by MTT assay; type: functional, cell-based; settings: A549, 48 h
How it was run: (§1)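 Cells kept at 37 °C under 5% CO2, plated and allowed to attach for 24 h, then exposed in quadruplicate wells for 48 h to five saline-dissolved concentrations. IC50 is the mean of three independent experiments.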

HeLa = assay: Cytotoxicity against human HeLa cells after 48 hrs by MTT assay; type: functional, cell-based; how it was run: as §1
SiHa = assay: Cytotoxicity against human SiHa cells after 48 hrs by MTT assay; type: functional, cell-based; how it was run: as §1
A549 [2] = assay: Induction of cell cycle arrest in human A549 cells assessed as accumulation at sub-G1 phase at 0.1 uM after 48 hrs using propidium iodide staining by FACS analysis (reference value: 21.7 %); type: functional
A549 [3] = assay: Induction of cell cycle arrest in human A549 cells assessed as accumulation at G1 phase at 0.1 uM after 48 hrs using propidium iodide staining by FACS analysis (reference value: 59.9 %); type: functional
A549 [4] = assay: Induction of cell cycle arrest in human A549 cells assessed as accumulation at S phase at 0.1 uM after 48 hrs using propidium iodide staining by FACS analysis (reference value: 36.7 %); type: functional
A549 [5] = assay: Induction of cell cycle arrest in human A549 cells assessed as accumulation at G2/M phase at 0.1 uM after 48 hrs using propidium iodide staining by FACS analysis (reference value: 3.2 %); type: functional
A549 [6] = assay: Induction of cell cycle arrest in human A549 cells assessed as accumulation at sub-G1 phase at 0.5 uM after 48 hrs using propidium iodide staining by FACS analysis (reference value: 21.7 %); type: functional
A549 [7] = assay: Induction of cell cycle arrest in human A549 cells assessed as accumulation at G1 phase at 0.5 uM after 48 hrs using propidium iodide staining by FACS analysis (reference value: 59.9 %); type: functional
A549 [8] = assay: Induction of cell cycle arrest in human A549 cells assessed as accumulation at S phase at 0.5 uM after 48 hrs using propidium iodide staining by FACS analysis (reference value: 36.7 %); type: functional

| SMILES | pIC50 (A549 [1]) | pIC50 (HeLa) | pIC50 (SiHa) | Activity (A549 [2]) | Activity (A549 [3]) | Activity (A549 [4]) | Activity (A549 [5]) | Activity (A549 [6]) | Activity (A549 [7]) | Activity (A549 [8]) |
| --- | --- | --- | --- | --- | --- | --- | --- | --- | --- | --- |
| COc1cc([C@@H]2c3cc4c(cc3C[C@H]3COC(=O)[C@@H]32)OCO4)cc(OC)c1O [4'-DEMETHYLDEOXYPODOPHYLLOTOXIN] | 5.43 | 5.13 | 5.68 | – | – | – | – | – | – | – |
| COc1cc([C@@H]2c3cc4c(cc3C[C@H]3COC(=O)[C@@H]32)OCO4)cc(OC)c1OC(=O)NCC(=O)N1CCN(C)CC1 | 5.40 | 6.15 | 5.30 | – | – | – | – | – | – | – |
| COc1cc([C@@H]2c3cc4c(cc3[C@@H](O[C@@H]3O[C@@H]5CO[C@@H](C)O[C@H]5[C@H](O)[C@H]3O)[C@H]3COC(=O)[C@H]23)OCO4)cc(OC)c1O [ETOPOSIDE] | 4.83 | 4.30 | 4.51 | 4.1% | 26% | 59.4% | 10.5% | – | – | – |
| COc1cc([C@@H]2c3cc4c(cc3C[C@H]3COC(=O)[C@@H]32)OCO4)cc(OC)c1OC(=O)NCC(=O)N1CCN(C2CCCC2)CC1 | 5.76 | 5.51 | 6.87 | – | – | – | – | – | – | – |
| COc1cc([C@@H]2c3cc4c(cc3C[C@H]3COC(=O)[C@@H]32)OCO4)cc(OC)c1OC(=O)N[C@H](CCSC)C(=O)N1CCNCC1 | 6.68 | 6.69 | 7.08 | – | – | – | – | – | – | – |
| COc1cc([C@@H]2c3cc4c(cc3C[C@H]3COC(=O)[C@@H]32)OCO4)cc(OC)c1OC(=O)N[C@@H](Cc1ccccc1)C(=O)N1CCNCC1 | 7.10 | 6.36 | 6.80 | – | – | – | – | – | – | – |
| COc1cc([C@@H]2c3cc4c(cc3C[C@H]3COC(=O)[C@@H]32)OCO4)cc(OC)c1OC(=O)NCC(=O)N1CCN(c2ccc(O)cc2)CC1 | 5.62 | 5.15 | 5.32 | – | – | – | – | – | – | – |
| COc1cc([C@@H]2c3cc4c(cc3C[C@H]3COC(=O)[C@@H]32)OCO4)cc(OC)c1OC [DESOXYPODOPHYLLOTOXIN] | 6.33 | 4.44 | 4.99 | – | – | – | – | 13.1% | 85.5% | 1.4% |
| COc1cc([C@@H]2c3cc4c(cc3C[C@H]3COC(=O)[C@@H]32)OCO4)cc(OC)c1OC(=O)N[C@@H](CCSC)C(=O)N1CCN(c2ccc([N+](=O)[O-])cc2)CC1 | 6.74 | 6.72 | 6.80 | – | – | – | – | – | – | – |
